Data reported in ChEMBL document CHEMBL4433203, “Design, synthesis, and evaluation of isoflavone analogs as multifunctional agents for the treatment of Alzheimer's disease” (Eur J Med Chem, 2019).

Columns and labels:
[1] = Acute toxicity ICR mouse assessed as induction of abnormal behavior at 0 to 1000 mg/kg, po measured up to 14 days; type: organism-based; conditions: in vivo, 336 h
In short: (§1)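 Male ICR mice (22 days, 20–22 g), n = 5 per group, chow and water ad libitum, 12 h light/dark cycle. Single oral dose of 0, 100, 200, 500 or 1000 mg/kg in 0.5% CMC-Na. Observed continuously for the first 4 h, intermittently over the next 24 h, then occasionally to 14 days. Euthanized on day 14.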

AChE = experiment: Selectivity index, ratio of CC50 for human SH-SY5Y cells to IC50 for inhibition of mouse brain AChE
Mus musculus [2] = experiment: Antialzheimer activity in ICR mouse model of scopolamine-induced cognitive deficit assessed as prolongation of scopolamine-induced latency at 10 to 30 mg/kg, po treated for 1 hr followed by scopolamine challenge for 30 mins by step-down passive avoidance test; type: functional, organism-based
In short: (§2)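 ICR mice, six weeks old, 18-22 g, either sex, n = 15/group. […] Step-down test used foot shock of 20 V, 0.5 mA, 2 s, with a training trial and a test 24 h later. Read-outs were latency to first step-down and number of shocks in 5 min. Mean ± SEM.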

Cholinesterase = Cholinesterase (Mus musculus, UniProt Q03311); experiment: Inhibition of mouse plasma BuChE using S-butyrylacetylthiocholine iodide as substrate measured after 30 mins by Ellman's method relative to control; conditions: read-out: IC50
[3] = Acute toxicity ICR mouse assessed as induction of macroscopic abnormalities in heart at 0 to 1000 mg/kg, po measured after 14 days; type: organism-based; conditions: in vivo, 336 h; in short: as §1
[4] = Half life in ICR mouse at 30 mg/kg, po measured upto 48 hrs by LCMS/MS method; type: ADME, organism-based; conditions: in vivo
Acetylcholinesterase = target: T1, Acetylcholinesterase (Mus musculus, UniProt P21836); experiment: Inhibition of mouse brain AChE using acetylthiocholine iodide as substrate measured after 30 mins by Ellman's method; conditions: read-out: IC50
T1 sequence (P21836 whole entry): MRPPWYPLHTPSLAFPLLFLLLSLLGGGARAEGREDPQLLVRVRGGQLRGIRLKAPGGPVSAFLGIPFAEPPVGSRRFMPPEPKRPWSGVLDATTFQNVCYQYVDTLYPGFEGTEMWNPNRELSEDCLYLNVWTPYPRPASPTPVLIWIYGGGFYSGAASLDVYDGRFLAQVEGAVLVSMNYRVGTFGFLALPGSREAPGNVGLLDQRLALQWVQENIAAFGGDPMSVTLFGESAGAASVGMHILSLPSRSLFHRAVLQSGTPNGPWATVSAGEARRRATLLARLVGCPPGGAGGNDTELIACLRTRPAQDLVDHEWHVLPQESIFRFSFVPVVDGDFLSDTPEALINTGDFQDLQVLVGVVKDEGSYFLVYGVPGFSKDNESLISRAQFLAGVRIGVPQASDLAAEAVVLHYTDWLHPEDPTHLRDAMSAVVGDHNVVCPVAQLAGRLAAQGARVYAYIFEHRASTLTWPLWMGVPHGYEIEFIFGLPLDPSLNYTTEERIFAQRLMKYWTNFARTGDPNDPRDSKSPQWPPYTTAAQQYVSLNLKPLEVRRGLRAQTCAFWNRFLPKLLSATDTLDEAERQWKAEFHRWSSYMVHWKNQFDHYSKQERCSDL

BV-2 = experiment: Cytotoxicity activity in mouse BV2 cells assessed as reduction in cell viability up to 100 uM measured after 72 hrs incubation by MTT assay; type: cell-based; conditions: bv-2, 72 h
H3R = experiment: Selectivity index, ratio of CC50 for human SH-SY5Y cells to IC50 for inhibition of human H3R expressed in methylhistamine-induced human H3-bla U2OS cells; type: toxicity, cell-based; conditions: read-out: Ratio CC50/IC50
In short: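 For IC50, H3-bla U2OS cells (human H3R–Gal4-VP16 plus β-arrestin/TEV, β-lactamase reporter) were seeded for 18 h. Compound was added for 30 min, then 400 nM methylhistamine (stock) for 5 h and FRET-B/G substrate for 2 h. Read 460/530 nm, triplicate per concentration, IC50 from log curves.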

Mus musculus [5] = experiment: Antialzheimer activity in ICR mouse model of scopolamine-induced cognitive deficit assessed as scopolamine-induced latency time at 10 to 30 mg/kg, po treated for 1 hr followed by scopolamine challenge for 30 mins by step-down passive avoidance test (reference value: 5 secs); type: functional; in short: as §2
[6] = Tmax in ICR mouse at 30 mg/kg, po measured upto 48 hrs by LCMS/MS method; type: ADME, organism-based; conditions: in vivo
[7] = Log BB, ratio of Cmax in brain to blood in ICR mouse at 30 mg/kg, po measured upto 48 hrs by LCMS/MS method; type: ADME, organism-based; conditions: read-out: logBB (converted)
[8] = Cmax in ICR mouse at 30 mg/kg, po measured upto 48 hrs by LCMS/MS method; type: ADME, organism-based; design: dose 30 mg/kg, route oral; conditions: in vivo
Mus musculus [9] = experiment: Antialzheimer activity in ICR mouse model of scopolamine-induced cognitive deficit assessed as reduction scopolamine-induced error times at 10 to 30 mg/kg, po treated for 1 hr followed by scopolamine challenge for 30 mins by step-down passive avoidance test; type: functional, organism-based; in short: as §2
Mus musculus [10] = experiment: Effect on latency time in ICR mouse model of scopolamine-induced cognitive deficit during training stage at 10 to 30 mg/kg, po treated for 1 hr followed by scopolamine challenge for 30 mins by step-down passive avoidance test; type: ADME, organism-based; conditions: in vivo; in short: as §2
[11] = Cytotoxicity in human SH-SY5Y cells assessed as reduction in cell viability after 72 hrs incubation by MTT assay; conditions: SH-SY5Y cells
[12] = Antioxidant activity assessed as AAPH radical scavenging activity preincubated for 15 mins with fluorescein before AAPH addition and recorded every 2 mins for 160 mins by ORAC-FL assay; type: functional
In short: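 ORAC-FL assay in 75 mM PBS, pH 7.4. Compound was preincubated with fluorescein (20 nM final) for 15 min at 37 °C, then AAPH (18 mM final) was added. Fluorescence (ex 460/em 520 nm) was read every 2 min for 160 min. Net area under the decay curve, blank-normalized, is expressed as µM Trolox equivalents per µM compound. Duplicates, ≥3 independent assays.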

[13] = AUC (0 to t) in ICR mouse at 30 mg/kg, po measured upto 48 hrs by LCMS/MS method; type: ADME, organism-based; design: time < 48 hr, dose 30 mg/kg, route oral; conditions: in vivo
Histamine H3 receptor = Histamine H3 receptor (Homo sapiens, UniProt Q9Y5N1); experiment: Inhibition of human H3R expressed in methylhistamine-induced human H3-bla U2OS cells incubated for 30 mins by beta-lactamase complementation technology; type: cell-based; conditions: read-out: IC50
In short: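 H3-bla U2OS cells co-express human H3R-Gal4-VP16 (TEV site) and β-arrestin/TEV protease with a UAS-β-lactamase reporter. IC50 came from log concentration-inhibition curves. Triplicates, three independent experiments.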

Mus musculus [14] = experiment: Effect on error times in ICR mouse model of scopolamine-induced cognitive deficit during training stage at 10 to 30 mg/kg, po treated for 1 hr followed by scopolamine challenge for 30 mins by step-down passive avoidance test; type: ADME, organism-based; conditions: in vivo; in short: as §2

Chain of Histamine H3 receptor (Q9Y5N1 whole entry, the tested form may be a part): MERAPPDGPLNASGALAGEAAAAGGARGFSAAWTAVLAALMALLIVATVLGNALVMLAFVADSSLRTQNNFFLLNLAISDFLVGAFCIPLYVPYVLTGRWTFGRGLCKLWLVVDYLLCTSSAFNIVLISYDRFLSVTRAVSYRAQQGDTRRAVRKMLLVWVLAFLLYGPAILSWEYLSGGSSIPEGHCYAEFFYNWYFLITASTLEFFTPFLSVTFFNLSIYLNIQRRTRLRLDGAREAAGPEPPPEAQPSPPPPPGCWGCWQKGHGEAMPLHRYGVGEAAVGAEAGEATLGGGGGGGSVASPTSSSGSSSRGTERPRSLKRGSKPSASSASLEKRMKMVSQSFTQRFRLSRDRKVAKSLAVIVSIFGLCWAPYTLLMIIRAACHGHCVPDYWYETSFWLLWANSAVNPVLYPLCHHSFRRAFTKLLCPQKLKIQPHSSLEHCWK
Chain of Cholinesterase (Q03311 whole entry): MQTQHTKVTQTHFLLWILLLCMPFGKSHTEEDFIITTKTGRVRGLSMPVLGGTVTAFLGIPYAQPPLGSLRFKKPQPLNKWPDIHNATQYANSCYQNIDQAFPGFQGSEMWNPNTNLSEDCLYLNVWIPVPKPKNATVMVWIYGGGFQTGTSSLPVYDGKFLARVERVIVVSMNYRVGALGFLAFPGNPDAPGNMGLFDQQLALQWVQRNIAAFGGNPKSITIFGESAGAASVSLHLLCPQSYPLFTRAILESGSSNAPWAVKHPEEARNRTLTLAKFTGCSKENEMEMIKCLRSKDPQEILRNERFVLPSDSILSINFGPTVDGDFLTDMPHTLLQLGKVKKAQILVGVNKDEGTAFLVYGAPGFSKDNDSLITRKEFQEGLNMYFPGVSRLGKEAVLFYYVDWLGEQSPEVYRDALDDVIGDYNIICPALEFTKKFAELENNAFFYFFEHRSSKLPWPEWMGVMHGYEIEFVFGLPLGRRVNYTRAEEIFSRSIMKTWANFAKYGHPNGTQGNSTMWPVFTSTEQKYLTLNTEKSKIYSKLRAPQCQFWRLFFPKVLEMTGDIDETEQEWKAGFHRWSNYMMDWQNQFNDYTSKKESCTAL

CCN(C)CCCCOc1ccc2c(=O)c(-c3ccc(OCCN4CCCCC4)cc3)coc2c1
Activity [1]: Non-Toxic | selectivity ratio (AChE): > 1230 | Activity (Mus musculus [2]): Dose-dependent effect | IC50 (Cholinesterase): 2890 nM | Activity [3]: Non-Toxic | half-life [4]: 13.9 h | IC50 (Acetylcholinesterase): 81 nM | Activity (BV-2): Non-Toxic | selectivity ratio (H3R): > 370 | Time (Mus musculus [5]): 53 s | Tmax [6]: 0.65 h | Kp at 48 h [7]: 17.4 | Cmax [8]: 52 ng/mL | Activity (Mus musculus [9]): Dose-dependent effect | Activity (Mus musculus [10]): Non-Toxic | CC50 at 72 h [11]: > 100000 nM | Activity [12]: 0.01 equiv/µM | AUC(0-t) at 48 h [13]: 325 ng·h/mL | IC50 (Histamine H3 receptor): 270 nM | Activity (Mus musculus [14]): Non-Toxic
